# Screens from PubChem.
# HSF1 activator – increases HSF-1 driven luciferase reporter signal; 300,000 tested, 1.7% active; NIH3T3-HGL HSF-1 luciferase reporter, MG132, 8 h; 100% = twice DMSO control signal; activation, % at 9 µM;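 active means mean replicate activation of at least 50% with a set share of replicates each reaching 50%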;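 further: 0% = median of the neutral control wells and 100% = twice that signal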
# HSF1 inh – HSF1 inhibition; activity change, negative = inhibition, % at 7.5 µM (by protocol); AID 2098; 300,000 tested, 0.77% active; NIH3T3-HGL HSE-luciferase, MG132-induced, luminescence 8 h; stronger effect = lower value;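 active means more than half of replicate wells show activity change below -50%, luminescence cut by over half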;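 further: luciferase reports HSF-1 transcriptional activity via heat shock element; 0% = median of DMSO wells and -100% = zero luminescence signal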
# PHOSPHO1 inh – inhibitors of human PHOSPHO1 phosphatase; Q8TCT1; AID 1565; recombinant PHOSPHO1, absorbance phosphatase assay; 290,000 tested, 1.1% active; inhibition, % at 13.3 µM; in the data active means inhibition above about 60%
# Target sequence (Q8TCT1 whole entry, looked up): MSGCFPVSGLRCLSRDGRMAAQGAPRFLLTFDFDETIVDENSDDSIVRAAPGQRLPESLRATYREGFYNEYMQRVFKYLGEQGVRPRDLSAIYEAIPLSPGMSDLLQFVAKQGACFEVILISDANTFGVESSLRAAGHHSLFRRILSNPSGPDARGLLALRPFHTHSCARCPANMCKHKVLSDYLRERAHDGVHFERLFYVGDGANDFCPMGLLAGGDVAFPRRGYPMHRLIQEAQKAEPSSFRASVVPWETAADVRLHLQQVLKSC
# AI-2 QS mod – modulators of Vibrio harveyi AI-2 quorum sensing system; Vibrio harveyi JMH597 AI-2 luminescence/OD600 ratio, 9 h; stronger effect = lower value; strain lacks LuxN and CqsS sensors; 0 = neutral-control median; activity change, % at 7.5 µM; 300,000 tested, 0.4% active; AID 2094; in the data active means activity change below about -75%, passing the limit was not always enough;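 further: luminescence divided by OD600 gain over 9 h not by final OD600 alone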
# core dimer inh – blocks dimerization of HCV core protein. TR-FRET GST/Flag-core106 dimerization, 1536-well. inhibition, % at 5 µM. 300,000 tested, 0.33% active. AID 1899;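 active means inhibition above the mean of all tested compounds plus 3 SD, set per screening campaign, cut at about 45% in these data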
#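 Material: GST/Flag-tagged HCV core106 proteins. Incubation: 4 h, 22.5 °C incubation. Read-out basis: inhibition (%) from 671 over 617 nm ratio. Measured by: TR-FRET, excitation 340 nm, emission 617 and 671 nm.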
# ALR inh – human ALR oxidase inhibition via reduced H2O2. 290,000 tested, 3.8% active. AID 485317. inhibition, % (test concentration not listed). purified ALR, DTT oxidation, H2O2 HRP-luminol luminescence;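 active means mean replicate inhibition above about 79%, with every replicate also reaching it, limit read from the data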
# Target sequence (P55789 whole entry, looked up): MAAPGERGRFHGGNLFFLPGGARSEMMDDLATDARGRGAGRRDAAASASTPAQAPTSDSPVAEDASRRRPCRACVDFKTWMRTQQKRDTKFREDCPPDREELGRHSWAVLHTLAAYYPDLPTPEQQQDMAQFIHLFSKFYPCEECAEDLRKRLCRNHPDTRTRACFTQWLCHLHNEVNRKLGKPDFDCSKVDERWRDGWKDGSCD
# Starred values were filed as active, the others as inactive; . = no result given. Sampled rows, rich in hits. Any-hit rate of the full collection: about 6.8%.
SMILES,HSF1 activator,HSF1 inh,PHOSPHO1 inh,AI-2 QS mod,core dimer inh,ALR inh
O=C1/C(=C\c2cccnc2)Sc2ccccc21,4,10,12,-18,-13,4
O=[N+]([O-])c1ccc(Nc2ccc(N3CCOCC3)cc2)c([N+](=O)[O-])c1,-2,5,18,17,0,99*
CC1CCC/C(=C\Nc2ccc(O)cc2)C1=O (stereo not drawn),8,3,70*,27,-2,99*
COC(=O)c1cc(=O)n(Cc2cccs2)c(=Nc2ccc(F)cc2)s1,52*,45,32,16,7,3
Cc1cc2c(c(/C=C/C(=O)c3ccccc3)c1)OC1(C=C2)Oc2ccccc2C(=O)N1C (stereo not drawn),74*,46,16,29,12,-7
C=CCNC(=S)/C(=C(\[O-])c1ccc(Cl)cc1)[n+]1ccccc1,11,-1,16,27,3,98*
Cc1ccc2nc(C)cc(N/N=C/c3ccccc3O)c2c1,-2,-12,.,1,-9,99*
COc1cc(/C=N/Nc2ccc(C(=O)O)cc2)ccc1O,-35,-25,18,-18,-66,99*
Cc1c(C(=O)O)sc2ncnc(N3CCCCC3C)c12 (stereo not drawn),-14,2,10,24,-2,1
Cc1ccccc1Nc1scc(-c2ccc(Cl)cc2)[n+]1-c1ccccc1C,4,-3,40,20,.,.
Cc1cccc(NC(=O)C2CCCN(S(=O)(=O)c3ccc4[nH]c(=O)ccc4c3)C2)n1 (stereo not drawn),3,0,17,21,-4,-4
COc1ccc(-c2ccc(SCC(=O)Nc3cc(C)on3)nn2)cc1OC,8,-3,34,4,-2,-3
COc1cc2c(cc1OC)C(C)N(S(=O)(=O)c1ccc(Cl)nc1)CC2 (stereo not drawn),12,12,17,8,-5,0
CC1CCCN(C(=O)Cc2cccc3ccccc23)C1 (stereo not drawn),3,3,44,22,-9,-3
Cc1cc2oc3cc(NCCC4CCCN4C)ccc3c(=O)c2cc1C (stereo not drawn),6,1,.,10,-15,91*
O=c1c(Cc2ccccc2)c(O)ccn1Cc1ccco1,-7,-12,32,3,-6,-6
Cc1ccnc(SCC(=O)N2CCN(c3cccc(Cl)c3)CC2)n1,4,-1,-11,26,-2,19
COc1ccccc1NC(=O)CSc1nncn1-c1ccccc1,17,-6,-1,0,-8,98*
COc1cc(/C=C2\COC/C(=C\c3cc(OC)c(OC)c(OC)c3)C2=O)cc(OC)c1OC,-93,-92*,21,-3,.,.
NS(=O)(=O)c1ccc(NC(=O)COC(=O)COc2ccc(Cl)cc2)cc1,3,2,47,21,-3,-2
CN(C)/C=N/c1cc(=O)[nH]c(=O)n1C,-12,-6,-9,15,-2,-7
Cc1sc(NC(=O)CCl)c(C(=O)c2ccccc2)c1C,24,14,41,-10,3,99*
COc1ccc(OC)c(NC(=O)COC(=O)CN2C(=O)NC3(CCCC3)C2=O)c1,.,.,.,.,.,1
Cc1cc(NC(=O)CSc2nc3cc(Cl)ccc3c(=O)n2CC(C)C)no1,-17,-3,0,10,-7,-19
CSc1nc(N)nc(SCC(=O)C23CC4CC(CC(C4)C2)C3)c1C#N,4,7,-23,39,9,-2
SMILES,HSF1 activator,HSF1 inh,PHOSPHO1 inh,AI-2 QS mod,core dimer inh,ALR inh
O=C(Nc1ccccc1Oc1ccccc1)C1=COCCO1,-14,0,.,18,2,2
CC(C)CC(COCc1cccc(Cl)c1)N1CCN(C(=O)c2ccc(C(F)(F)F)cc2)CCC1=O (stereo not drawn),25,9,-1,-5,5,-2
CCC(Oc1ccccc1OC)C(=O)N1CC(=O)Nc2ccccc21 (stereo not drawn),0,10,40,-13,-5,20
Cn1cc(NC(=O)OCc2ccc(Cl)cc2)c(C(F)(F)F)n1,56*,38,13,20,-3,-2
CN(C)c1ccc(NC(=O)CSc2nnc(C3CCCCC3)n2N)cc1,30,8,15,14,-9,99*
CCN(CC)S(=O)(=O)c1cccc(C(=O)NCCCn2ccnc2)c1,-22,-2,28,13,-1,-2
CCCCNC(=S)NCCN1CCN(C(=S)NCCCC)CC1,1,-6,13,3,-2,11
CC(=O)c1cccc(S(=O)(=O)N2CCN(c3nc4cc(C)cc(C)c4cc3C#N)CC2)c1,11,15,19,22,70*,1
CCC(=O)N1CCc2cc(Br)cc(S(=O)(=O)N(C)c3ccc(OC)cc3OC)c21,5,-7,-4,20,9,-23
CC(C)c1ccc(C(=O)CSc2ncn[nH]2)cc1,37,18,100*,20,7,10
C[C@@H]1CCC[C@@]2(O[C@H](CCO)C[C@H](O)[C@H]2O)O1,-7,-9,.,4,9,-7
COc1ccc(NS(=O)(=O)c2ccc(N3CCCCC3)c(N)c2)cc1,.,.,.,.,.,4
CCOC(=O)C1CCN(C(=O)c2ccccc2NS(=O)(=O)c2ccc(F)cc2)CC1,35,6,-7,19,0,14
COc1ccc(/C=C2/C(=N)N3N=C(CC(=O)N4CCCC4)SC3=NC2=O)cc1,5,2,7,34,10,14
O=C(CSc1cccs1)Nc1cccc2ccccc12,63*,24,9,25,4,.
C/C=C/C(=O)Nc1nnc(-c2ccccc2C)s1,-39,-28,25,19,11,98*
CCN(CC)c1ccc(NC(=O)CC2Oc3ccccc3NC2=O)c(C)c1 (stereo not drawn),42,19,56,2,-10,98*
Cc1ccc(Nc2ncccc2C(=O)O)cc1C,18,1,8,-79*,-9,.
O=C(CNS(=O)(=O)c1cccs1)NCc1ccccc1,6,-3,-7,-3,-5,-5
